Data: ChEMBL document CHEMBL2040760, “Synthesis and biological evaluation of novel (-)-Cercosporamide derivatives as potent selective PPARγ modulators” (Eur J Med Chem, 2012)
≈ marks a conversion by molar mass, not a printed value. Calls of active or inactive are those of the source. The rule behind the calls is not given here.

Key:
Rattus norvegicus [1] = test: Antidiabetic activity in Zucker diabetic fatty rat assessed as reduction of non-fasting plasma glucose level at >1 mg/kg, po qd for 12 days; format: functional
In short: (§1)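 Female ZDF rats, 5 weeks old on arrival, acclimatised over 1 week on MR-DBT chow with 10% lard. Randomised on Day -1 by BW, PG, insulin and blood indices. Once-daily oral gavage in 0.5% methylcellulose at 0.01–100 mg/kg for 12 days, n = 5. BW recorded daily. Tail-vein plasma taken Day 12 for glucose, TG, FFA and insulin kits. Dunnett vs vehicle.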

Rattus norvegicus [2] = test: Antidiabetic activity in po dosed Zucker diabetic fatty rat assessed as improvement in plasma lipids profiles administered qd for 12 days; format: functional, organism-based; in short: as §1
Rattus norvegicus [3] = test: Antidiabetic activity in Zucker diabetic fatty rat assessed as reduction of free fatty acids level at >1 mg/kg, po qd for 12 days; format: functional, organism-based; in short: as §1
Rattus norvegicus [4] = test: Antidiabetic activity in Zucker diabetic fatty rat assessed as reduction of triglyceride level at 1 to 100 mg/kg, po qd for 12 days; format: functional, organism-based
In short: (§2)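 Female ZDF rats (5 weeks old on arrival, acclimatized >1 week on MR-DBT diet with 10% lard) randomized on Day -1 by BW, plasma glucose, insulin, Hct, Hb, RBC, MCV; n = 5/group. Oral gavage once daily in 0.5% methylcellulose, 0.01–100 mg/kg, Days 0–11. BW recorded daily; tail-vein plasma on Day 12 for glucose, TG, insulin, FFA; Dunnett's test vs vehicle.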

Rattus norvegicus [5] = test: Toxicity in Zucker diabetic fatty rat assessed as increase in body weight at 0.1 mg/kg, po qd for 12 days; format: organism-based; parameters: dose 0.1 mg/kg, route oral; details: in vivo, 288 h; in short: as §2
Rattus norvegicus [6] = test: Toxicity in Wistar-Imamichi rat assessed as increase in body weight at 300 mg/kg, po qd for 14 days; format: organism-based; parameters: dose 300 mg/kg, route oral; details: in vivo, 336 h
In short: (§3)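 Female Wistar–Imamichi rats (7 weeks old, acclimatized >1 week on FR2 chow), randomized by BW; n = 5/group. Oral gavage once daily in 0.5% methylcellulose, 100 mg/kg or 30–300 mg/kg, Days 0–13. BW recorded daily. On Day 14, heart weighed after Evans blue dosing and aortic blood draw under ether. Dunnett's or unpaired two-tailed t-test vs vehicle.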

Rattus norvegicus [7] = test: Toxicity in po dosed Wistar-Imamichi rat assessed as increase heart weight administered qd for 14 days; format: organism-based; details: in vivo, 336 h; in short: as §3
[8] = target: T1, Peroxisome proliferator-activated receptor gamma (Homo sapiens) (UniProt P37231); test: Modulation of full-length human pSG5-fused PPARgamma expressed in MG-63 cells co-expressing pGV-P2-PPRE after 24 hrs by luciferase reporter gene based transactivation assay relative to 5-(4-{[6-(4-hydroxy-3,5-dimethylphenoxy)-1-methyl-1H-benzimidazol- 2-yl]methoxy}benzyl)-1,3-thiazolidine-2,4-dione; format: cell-based
T1 sequence (whole entry): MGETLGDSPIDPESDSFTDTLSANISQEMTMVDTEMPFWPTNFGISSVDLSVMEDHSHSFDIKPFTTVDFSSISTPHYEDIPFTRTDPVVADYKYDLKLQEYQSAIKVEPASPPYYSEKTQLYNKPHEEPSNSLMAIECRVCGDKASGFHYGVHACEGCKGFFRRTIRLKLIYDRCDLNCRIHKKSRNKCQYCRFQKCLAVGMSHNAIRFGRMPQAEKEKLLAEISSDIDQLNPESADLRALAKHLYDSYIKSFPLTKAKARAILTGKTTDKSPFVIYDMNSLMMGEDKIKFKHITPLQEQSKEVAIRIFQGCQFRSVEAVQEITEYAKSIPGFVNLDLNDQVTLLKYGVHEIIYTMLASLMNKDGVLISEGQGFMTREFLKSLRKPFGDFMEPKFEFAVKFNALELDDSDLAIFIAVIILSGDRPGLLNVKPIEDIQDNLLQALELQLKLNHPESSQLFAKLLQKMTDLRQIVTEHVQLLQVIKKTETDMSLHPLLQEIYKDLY
In short: (§4)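 MG-63 cells transiently co-transfected (Lipofectamine, 4 h, serum- and antibiotic-free) with pSG5-hPPARγ and pGV-P2-PPRE luciferase reporter, replated at 40,000 cells/well. After 24 h and medium change, exposed to graded compound concentrations for 20 h. Luciferase luminescence read as the output.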

[9] = target: T2, Peroxisome proliferator-activated receptor gamma (Homo sapiens, UniProt P37231); test: Modulation of full-length human pSG5-fused PPARgamma expressed in MG-63 cells co-expressing pGV-P2-PPRE after 24 hrs by luciferase reporter gene based transactivation assay; format: cell-based; in short: as §4
T2 sequence (P37231 whole entry): T1 sequence (whole entry)

[10] = target: T2, Peroxisome proliferator-activated receptor gamma; test: Modulation of human GAL4-fused PPARgamma LBD expressed in COS7 cells co-expressing pG5luc by luciferase reporter gene based transactivation assay; format: cell-based, COS-7
In short: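 COS7 cells in DMEM with 10% FBS were transfected with pM-hPPARγ, pM-PPARα or pM-PPARδ (GAL4-LBD) plus pG5luc using Lipofectamine 2000, then reseeded and held about 24 h. Serial dilutions were added, with 0.1% DMSO as control, for about 24 h more. Read-out was luciferase luminescence. Mean ± S.E.M., n = 3.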

[11] = Solubility of the compound in JP2 at pH 6.8; format: physicochemical; details: JP2, pH 6.8
In short: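 Solubility was measured in JP2 medium at pH 6.8.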

Emax [8]	EC50 [9]	Compound	further results
28%	0.027 µM	COc1cc(O)c2c(c1C(=O)NCc1c(C)ccc3cc(F)ccc13)OC1=CC(O)=C(C(C)=O)C(=O)[C@]12C	
40%	0.065 µM	COc1cc(O)c2c(c1C(=O)NCc1c(C)ccc3ccc(F)cc13)OC1=CC(O)=C(C(C)=O)C(=O)[C@]12C	

Continued, molecule first:

Compound	Emax [8]	EC50 [9]	further results
CN(CCOc1ccc(CC2SC(=O)NC2=O)cc1)c1ccccn1 (configuration not stated) [ROSIGLITAZONE]			Activity (Rattus norvegicus [1]): <200 mg/dL; Activity (Rattus norvegicus [2]): Dose-dependent effect; Activity (Rattus norvegicus [3]): Active; Activity (Rattus norvegicus [4]): Active; Activity (Rattus norvegicus [5]): Toxic; Activity (Rattus norvegicus [6]): Non-toxic; Activity (Rattus norvegicus [7]): Dose-dependent effect
COc1cc(O)c2c(c1C(=O)NCc1c(C)ccc3ccccc13)OC1=CC(O)=C(C(C)=O)C(=O)[C@]12C	47%	0.028 µM	
CCc1ccc2ccccc2c1CNC(=O)c1c(OC)cc(O)c2c1OC1=CC(O)=C(C(C)=O)C(=O)[C@]12C	39%	0.0037 µM	
COc1cc(O)c2c(c1C(=O)NCc1cccc3ccccc13)OC1=CC(O)=C(C(C)=O)C(=O)[C@]12C	47%	0.18 µM	
CCCc1ccc2ccccc2c1CNC(=O)c1c(OC)cc(O)c2c1OC1=CC(O)=C(C(C)=O)C(=O)[C@]12C	37%	0.043 µM	
CCc1cc(F)c2ccccc2c1CNC(=O)c1c(OC)cc(O)c2c1OC1=CC(O)=C(C(C)=O)C(=O)[C@]12C		0.00094 µM	EC50 [10]: 0.012 µM; solubility [11]: 23 µg/mL (≈ 43.3 µM)
